Assay results taken from PMC10099425 (ACS Omega, 2023).

Key:
[1] = Diffusion and permeability studies; type: in vitro ADME; conditions: after 480 min, PBS pH 6.8, 37 °C, NAR 50 mg/mL in donor
[2] = Pharmacokinetic study after oral administration; type: in vivo, Wistar rats; conditions: male, Wistar, rat, plasma, 50 mg/kg
Method in brief: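 Male Wistar rats (220–250 g, 10–12 weeks) were fasted overnight with water ad libitum (n = 6/group). They were dosed orally with the compound as a 0.5% w/v Na-CMC suspension or DES formulation. Retro-orbital blood was drawn at 0, 0.5, 2, 4, 6, 8, 12 and 24 h. Plasma was precipitated with acetonitrile (1:3) and assayed by isocratic C18 HPLC-DAD at 283 nm. Parameters came from PK software; mean ± SD.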

[3] = cited from earlier work

C[C@@H]1O[C@@H](O[C@H]2[C@H](Oc3cc(O)c4c(c3)O[C@H](c3ccc(O)cc3)CC4=O)O[C@H](CO)[C@@H](O)[C@@H]2O)[C@H](O)[C@H](O)[C@H]1O [NAR (pure), 4′,5,7-trihydroxyflavanone 7-rhamnoglucoside]
amount of NAR diffused [1]: 30.78 ± 3.4 % w/v | AUC(0-t) [2]: 226 ± 4.2 ng·h/mL | Cmax [2]: 31.2 ± 2.3 ng/mL | MRT [2]: 6.46 ± 1.7 h | Tmax [2]: 4.1 ± 0.6 h | half-life [2]: 206 ± 66 min | elimination half-life [3]: 3.64 ± 3.0 h
